Measurements reported in the M2OR odorant receptor database.
Positions count from the first letter of the chain named.

How the values were obtained:
Conditions in all cases: stereoisomer not certain
OR1D4 (Homo sapiens) = molecular target: T1, OR1D4 (Homo sapiens) (UniProt P47884)
T1 sequence (whole entry): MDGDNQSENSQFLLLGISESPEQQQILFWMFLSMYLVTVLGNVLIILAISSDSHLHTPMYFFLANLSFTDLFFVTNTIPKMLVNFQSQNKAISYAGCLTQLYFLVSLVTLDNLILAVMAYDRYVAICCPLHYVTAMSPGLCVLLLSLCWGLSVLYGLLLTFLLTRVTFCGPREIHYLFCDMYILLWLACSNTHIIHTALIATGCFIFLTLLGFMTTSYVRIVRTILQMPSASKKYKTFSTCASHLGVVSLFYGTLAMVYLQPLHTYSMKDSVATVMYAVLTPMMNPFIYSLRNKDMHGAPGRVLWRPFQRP
Procedure, shortened: (§1)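 Each receptor–molecule pair is labelled responsive or non-responsive (inactive) according to whether the original authors judged the measured signal statistically different from baseline. The data were taken from the main text and supplementary material of published papers and checked for typos and inconsistencies. Assay methods differed by source, with transient luciferase assays in mammalian cell lines being common.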

OR1D5 (Homo sapiens) = molecular target: T2, OR1D5 (Homo sapiens) (UniProt P58170)
T2 sequence (whole entry): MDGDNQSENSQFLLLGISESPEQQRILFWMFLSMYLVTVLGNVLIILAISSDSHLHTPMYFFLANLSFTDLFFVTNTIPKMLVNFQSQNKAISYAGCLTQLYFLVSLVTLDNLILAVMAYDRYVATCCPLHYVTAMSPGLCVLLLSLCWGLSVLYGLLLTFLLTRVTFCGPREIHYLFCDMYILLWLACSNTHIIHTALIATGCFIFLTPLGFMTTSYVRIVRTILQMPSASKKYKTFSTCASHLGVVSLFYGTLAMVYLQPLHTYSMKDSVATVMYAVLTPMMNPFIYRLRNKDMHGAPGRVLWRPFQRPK
Procedure, shortened: as §1

OR1E1 (Homo sapiens) = molecular target: T3, OR1E1 (Homo sapiens) (UniProt P30953)
T3 sequence (whole entry): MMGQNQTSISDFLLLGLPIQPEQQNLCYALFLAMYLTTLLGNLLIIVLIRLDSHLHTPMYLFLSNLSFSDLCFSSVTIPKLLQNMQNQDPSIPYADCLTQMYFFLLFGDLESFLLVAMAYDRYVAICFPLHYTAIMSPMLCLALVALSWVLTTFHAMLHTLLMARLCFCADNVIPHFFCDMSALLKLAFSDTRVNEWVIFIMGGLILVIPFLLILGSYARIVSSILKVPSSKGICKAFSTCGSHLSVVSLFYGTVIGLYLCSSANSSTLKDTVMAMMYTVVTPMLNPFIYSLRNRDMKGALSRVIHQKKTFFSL
Procedure, shortened: as §1

OR1E2 (Homo sapiens) = molecular target: T4, OR1E2 (Homo sapiens) (UniProt P47887)
T4 sequence (whole entry): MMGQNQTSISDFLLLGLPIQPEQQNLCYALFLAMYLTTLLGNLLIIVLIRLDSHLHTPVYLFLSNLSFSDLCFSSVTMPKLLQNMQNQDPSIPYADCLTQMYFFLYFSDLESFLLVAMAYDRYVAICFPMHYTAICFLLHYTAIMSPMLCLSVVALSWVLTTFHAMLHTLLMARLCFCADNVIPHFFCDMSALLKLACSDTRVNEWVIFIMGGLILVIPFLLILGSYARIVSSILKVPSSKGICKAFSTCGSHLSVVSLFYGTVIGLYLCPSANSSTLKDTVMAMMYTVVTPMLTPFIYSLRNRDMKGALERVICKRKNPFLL
Procedure, shortened: as §1

OR1F1 (Homo sapiens) = molecular target: T5, OR1F1 (Homo sapiens) (UniProt O43749)
T5 sequence (whole entry): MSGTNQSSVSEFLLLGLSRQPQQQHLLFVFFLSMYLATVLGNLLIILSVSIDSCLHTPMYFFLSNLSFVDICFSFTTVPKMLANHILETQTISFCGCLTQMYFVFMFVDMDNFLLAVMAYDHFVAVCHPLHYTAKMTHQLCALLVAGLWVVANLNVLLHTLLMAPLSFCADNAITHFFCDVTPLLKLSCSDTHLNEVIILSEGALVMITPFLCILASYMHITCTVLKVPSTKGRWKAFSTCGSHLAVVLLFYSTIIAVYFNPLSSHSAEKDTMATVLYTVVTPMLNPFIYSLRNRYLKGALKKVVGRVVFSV
Procedure, shortened: as §1

OR1F12P (Homo sapiens) = molecular target: T6, OR1F12P (Homo sapiens) (UniProt Q8NHA8)
T6 sequence (whole entry): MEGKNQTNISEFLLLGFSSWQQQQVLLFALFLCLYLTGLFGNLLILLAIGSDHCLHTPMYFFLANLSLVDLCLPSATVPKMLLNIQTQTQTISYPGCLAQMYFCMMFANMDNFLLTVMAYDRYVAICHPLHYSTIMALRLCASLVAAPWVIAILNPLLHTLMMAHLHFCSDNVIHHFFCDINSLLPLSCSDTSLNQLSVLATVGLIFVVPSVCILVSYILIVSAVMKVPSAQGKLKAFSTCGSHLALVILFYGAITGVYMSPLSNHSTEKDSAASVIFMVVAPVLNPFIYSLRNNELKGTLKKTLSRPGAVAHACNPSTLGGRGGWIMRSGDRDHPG
Procedure, shortened: as §1

OR1G1 (Homo sapiens) = molecular target: T7, OR1G1 (Homo sapiens) (UniProt P47890)
T7 sequence (whole entry): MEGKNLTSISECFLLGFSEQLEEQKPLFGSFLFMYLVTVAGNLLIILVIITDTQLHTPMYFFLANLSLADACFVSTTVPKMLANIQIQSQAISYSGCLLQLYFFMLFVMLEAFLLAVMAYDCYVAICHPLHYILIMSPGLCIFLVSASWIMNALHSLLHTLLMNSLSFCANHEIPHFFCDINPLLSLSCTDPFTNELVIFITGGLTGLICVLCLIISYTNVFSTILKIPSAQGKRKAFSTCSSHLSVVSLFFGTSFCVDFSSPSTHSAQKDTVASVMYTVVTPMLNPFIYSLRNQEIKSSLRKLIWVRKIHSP
Procedure, shortened: as §1

OR1I1 (Homo sapiens) = molecular target: T8, OR1I1 (Homo sapiens) (UniProt O60431)
T8 sequence (whole entry): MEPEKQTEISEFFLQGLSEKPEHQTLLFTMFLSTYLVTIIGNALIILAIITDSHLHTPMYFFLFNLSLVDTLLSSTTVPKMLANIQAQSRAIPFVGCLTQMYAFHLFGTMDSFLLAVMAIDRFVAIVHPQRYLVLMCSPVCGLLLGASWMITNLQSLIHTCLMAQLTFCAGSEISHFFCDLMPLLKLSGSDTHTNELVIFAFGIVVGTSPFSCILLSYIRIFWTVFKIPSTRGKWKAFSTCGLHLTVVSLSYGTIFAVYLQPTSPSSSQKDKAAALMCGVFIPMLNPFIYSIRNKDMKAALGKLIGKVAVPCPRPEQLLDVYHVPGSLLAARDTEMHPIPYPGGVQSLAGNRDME
Procedure, shortened: as §1

OR1J1 (Homo sapiens) = molecular target: T9, OR1J1 (Homo sapiens) (UniProt Q8NGS3)
T9 sequence (whole entry): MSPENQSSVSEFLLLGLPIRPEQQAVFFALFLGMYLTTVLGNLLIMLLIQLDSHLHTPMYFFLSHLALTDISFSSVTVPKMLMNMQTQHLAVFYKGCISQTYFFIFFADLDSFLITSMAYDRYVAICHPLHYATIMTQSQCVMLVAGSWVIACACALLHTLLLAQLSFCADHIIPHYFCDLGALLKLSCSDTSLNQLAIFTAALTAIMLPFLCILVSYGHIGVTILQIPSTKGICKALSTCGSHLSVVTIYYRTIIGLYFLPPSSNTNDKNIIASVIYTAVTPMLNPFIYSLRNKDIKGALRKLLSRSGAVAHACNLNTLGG
Procedure, shortened: as §1

OR1J2 (Homo sapiens) = molecular target: T10, OR1J2 (Homo sapiens) (UniProt Q8NGS2)
T10 sequence (whole entry): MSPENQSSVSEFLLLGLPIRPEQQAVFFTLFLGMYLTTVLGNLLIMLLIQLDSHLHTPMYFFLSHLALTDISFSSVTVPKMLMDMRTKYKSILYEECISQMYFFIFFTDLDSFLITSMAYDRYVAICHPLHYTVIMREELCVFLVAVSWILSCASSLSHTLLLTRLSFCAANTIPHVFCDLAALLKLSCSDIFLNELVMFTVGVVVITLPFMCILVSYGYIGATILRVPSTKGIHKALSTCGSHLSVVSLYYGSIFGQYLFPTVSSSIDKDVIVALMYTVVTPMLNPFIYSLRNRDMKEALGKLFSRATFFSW
Procedure, shortened: as §1

OR1J4 (Homo sapiens) = molecular target: T11, OR1J4 (Homo sapiens) (UniProt Q8NGS1)
T11 sequence (whole entry): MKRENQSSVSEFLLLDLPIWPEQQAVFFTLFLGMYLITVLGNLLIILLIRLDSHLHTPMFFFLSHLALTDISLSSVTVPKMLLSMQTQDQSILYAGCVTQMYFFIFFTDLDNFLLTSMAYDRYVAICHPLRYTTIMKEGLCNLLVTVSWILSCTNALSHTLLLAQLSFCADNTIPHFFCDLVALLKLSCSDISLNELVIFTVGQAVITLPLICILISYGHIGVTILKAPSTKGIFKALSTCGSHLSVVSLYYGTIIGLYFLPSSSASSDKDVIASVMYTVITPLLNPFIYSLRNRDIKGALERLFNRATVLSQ
Procedure, shortened: as §1

OR1K1 (Homo sapiens) = molecular target: T12, OR1K1 (Homo sapiens) (UniProt Q8NGR3)
T12 sequence (whole entry): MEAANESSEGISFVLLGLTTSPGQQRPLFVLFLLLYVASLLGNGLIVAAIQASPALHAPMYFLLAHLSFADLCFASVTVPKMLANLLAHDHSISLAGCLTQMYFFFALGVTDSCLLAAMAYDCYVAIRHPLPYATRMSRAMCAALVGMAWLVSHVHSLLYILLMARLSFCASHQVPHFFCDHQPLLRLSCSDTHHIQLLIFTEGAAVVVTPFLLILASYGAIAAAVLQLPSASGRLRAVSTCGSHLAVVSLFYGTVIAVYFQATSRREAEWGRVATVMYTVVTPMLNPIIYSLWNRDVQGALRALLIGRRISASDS
Procedure, shortened: as §1

OR1L1 (Homo sapiens) = molecular target: T13, OR1L1 (Homo sapiens) (UniProt Q8NH94)
T13 sequence (whole entry): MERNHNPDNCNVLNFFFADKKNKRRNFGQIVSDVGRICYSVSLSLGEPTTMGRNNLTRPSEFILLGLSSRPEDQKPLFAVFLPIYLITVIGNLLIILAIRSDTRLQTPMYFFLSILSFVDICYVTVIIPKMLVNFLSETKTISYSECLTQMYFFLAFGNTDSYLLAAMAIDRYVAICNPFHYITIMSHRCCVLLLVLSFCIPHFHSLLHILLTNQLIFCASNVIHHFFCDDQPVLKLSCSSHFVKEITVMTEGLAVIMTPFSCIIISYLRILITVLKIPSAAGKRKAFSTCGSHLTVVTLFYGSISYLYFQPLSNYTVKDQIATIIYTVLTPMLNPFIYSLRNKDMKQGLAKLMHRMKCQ
Procedure, shortened: as §1

OR1E2 = test system: T14, OR1E2
T14 sequence (whole entry): T4 sequence (whole entry) with C27R
Procedure, shortened: as §1

OR1F1 = test system: T15, OR1F1
T15 sequence (whole entry): T5 sequence (whole entry) with F75S
Procedure, shortened: as §1

OR1L1 = test system: T16, OR1L1
T16 sequence (whole entry): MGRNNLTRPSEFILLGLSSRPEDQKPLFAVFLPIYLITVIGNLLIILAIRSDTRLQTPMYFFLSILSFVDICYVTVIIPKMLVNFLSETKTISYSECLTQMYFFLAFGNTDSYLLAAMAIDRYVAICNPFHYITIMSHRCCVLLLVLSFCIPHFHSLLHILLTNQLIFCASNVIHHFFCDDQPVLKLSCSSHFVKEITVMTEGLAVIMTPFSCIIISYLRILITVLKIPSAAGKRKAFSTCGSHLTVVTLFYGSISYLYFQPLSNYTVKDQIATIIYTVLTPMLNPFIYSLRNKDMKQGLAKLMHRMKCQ
Procedure, shortened: as §1

OR1E3 (Homo sapiens) = OR1E3 (Homo sapiens) (UniProt Q8WZA6)
Procedure, shortened: as §1
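Further: active if original authors judged signal statistically different from baseline.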

OR1E3 (Homo sapiens), sequence (Q8WZA6 whole entry): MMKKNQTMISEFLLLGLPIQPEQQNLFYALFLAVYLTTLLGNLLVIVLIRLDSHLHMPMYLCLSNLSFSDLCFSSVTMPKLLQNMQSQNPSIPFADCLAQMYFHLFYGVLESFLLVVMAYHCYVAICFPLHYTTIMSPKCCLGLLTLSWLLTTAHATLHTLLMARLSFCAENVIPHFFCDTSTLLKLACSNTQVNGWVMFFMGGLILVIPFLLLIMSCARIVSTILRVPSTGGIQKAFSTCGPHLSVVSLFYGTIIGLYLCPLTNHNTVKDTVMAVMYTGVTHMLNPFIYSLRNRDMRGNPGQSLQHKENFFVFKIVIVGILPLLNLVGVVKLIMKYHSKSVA

SMILES	odorant receptor agonist call (OR1D4 (Homo sapiens))	odorant receptor agonist call (OR1D5 (Homo sapiens))	odorant receptor agonist call (OR1E1 (Homo sapiens))	odorant receptor agonist call (OR1E2 (Homo sapiens))	odorant receptor agonist call (OR1F1 (Homo sapiens))	odorant receptor agonist call (OR1F12P (Homo sapiens))	odorant receptor agonist call (OR1G1 (Homo sapiens))	odorant receptor agonist call (OR1I1 (Homo sapiens))	odorant receptor agonist call (OR1J1 (Homo sapiens))	odorant receptor agonist call (OR1J2 (Homo sapiens))	odorant receptor agonist call (OR1J4 (Homo sapiens))	odorant receptor agonist call (OR1K1 (Homo sapiens))	odorant receptor agonist call (OR1L1 (Homo sapiens))	odorant receptor agonist call (OR1E2)	odorant receptor agonist call (OR1F1)	odorant receptor agonist call (OR1L1)	odorant receptor agonist call (OR1E3 (Homo sapiens))
CC(CO)CS (configuration not stated)	inactive	inactive	inactive	inactive	inactive	inactive	inactive	inactive	inactive	inactive	inactive	inactive	inactive	–	–	–	–
CC(=O)C(C)O (configuration not stated)	–	–	–	–	–	–	active	–	–	–	–	–	–	–	–	–	–
CC1=C(O)C(=O)C(C)O1 (configuration not stated)	–	inactive	inactive	inactive	inactive	inactive	inactive	inactive	inactive	inactive	inactive	inactive	–	inactive	inactive	inactive	–
CC1CCCCCCCCCCCCC(=O)C1 (configuration not stated)	inactive	inactive	–	inactive	inactive	inactive	inactive	inactive	inactive	–	–	inactive	inactive	–	–	–	inactive
CCCCC(S)C(C)CO (configuration not stated)	inactive	inactive	inactive	inactive	inactive	inactive	inactive	inactive	inactive	inactive	active	inactive	inactive	–	–	–	–
